Measured values pooled from the literature.
Protocols differ between the studies behind these lines.
Target: Serine/threonine-protein kinase 36 (STK36, Homo sapiens, UniProt Q9NRP7)
Residues used in one study (Q9NRP7 1-1315): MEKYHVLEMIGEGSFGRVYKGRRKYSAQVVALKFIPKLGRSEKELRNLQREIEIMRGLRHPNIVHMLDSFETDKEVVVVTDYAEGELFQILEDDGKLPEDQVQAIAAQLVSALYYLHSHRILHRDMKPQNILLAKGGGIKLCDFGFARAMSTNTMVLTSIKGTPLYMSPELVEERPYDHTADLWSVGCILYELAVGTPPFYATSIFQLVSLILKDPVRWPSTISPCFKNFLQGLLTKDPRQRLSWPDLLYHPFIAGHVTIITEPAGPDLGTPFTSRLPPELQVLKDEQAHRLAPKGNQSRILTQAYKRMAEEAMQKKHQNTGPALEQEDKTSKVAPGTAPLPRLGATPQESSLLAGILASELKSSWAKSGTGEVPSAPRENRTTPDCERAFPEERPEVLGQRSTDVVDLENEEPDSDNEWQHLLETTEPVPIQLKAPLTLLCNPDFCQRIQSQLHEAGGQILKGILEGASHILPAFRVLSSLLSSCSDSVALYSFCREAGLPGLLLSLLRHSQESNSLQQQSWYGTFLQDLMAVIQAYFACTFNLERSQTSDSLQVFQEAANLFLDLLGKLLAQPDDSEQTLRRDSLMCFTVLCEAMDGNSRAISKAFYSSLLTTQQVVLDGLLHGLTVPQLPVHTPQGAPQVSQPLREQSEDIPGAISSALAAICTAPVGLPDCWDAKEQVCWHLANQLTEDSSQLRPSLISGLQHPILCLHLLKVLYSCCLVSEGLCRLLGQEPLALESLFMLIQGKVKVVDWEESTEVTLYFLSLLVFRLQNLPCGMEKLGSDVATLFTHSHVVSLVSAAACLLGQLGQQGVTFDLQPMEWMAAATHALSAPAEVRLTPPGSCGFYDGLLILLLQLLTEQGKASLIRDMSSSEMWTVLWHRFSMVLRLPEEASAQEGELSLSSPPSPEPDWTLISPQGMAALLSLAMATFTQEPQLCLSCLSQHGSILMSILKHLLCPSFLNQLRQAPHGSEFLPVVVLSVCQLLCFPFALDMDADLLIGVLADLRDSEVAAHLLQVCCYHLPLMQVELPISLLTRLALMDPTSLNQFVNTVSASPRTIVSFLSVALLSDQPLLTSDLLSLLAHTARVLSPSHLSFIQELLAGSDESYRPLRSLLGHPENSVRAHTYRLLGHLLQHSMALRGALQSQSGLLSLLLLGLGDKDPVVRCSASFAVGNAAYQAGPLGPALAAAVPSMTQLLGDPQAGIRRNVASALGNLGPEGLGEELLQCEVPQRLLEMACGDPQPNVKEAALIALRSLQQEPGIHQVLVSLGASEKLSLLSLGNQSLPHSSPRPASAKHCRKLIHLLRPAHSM

Structure (SMILES)	test	setting	remaining binding
O=C(c1ccc(Nc2ncc(Cl)c(-c3ccc(Cl)s3)n2)cc1)N1CCC(N2CCCC2)CC1	binding, competition with immobilised ligand	1 µM	3.9%
COc1cnc(Nc2cccc(S(N)(=O)=O)c2)nc1N1CCN(c2ccccc2)CC1	binding, competition with immobilised ligand	1 µM	88%
O=C(c1ccc(Nc2nccc(-c3cc4ccccc4s3)n2)cc1)N1CCC(N2CCCC2)CC1	binding, competition with immobilised ligand	1 µM	11%
COc1cccc(CNC(=O)c2nc3scc(COCc4ccc(C(=O)O)cc4)c3c(=O)[nH]2)c1	cell-free assay, competition with immobilised ligand	1 µM	100%
CC1CCCN1c1nccc(-c2cnn3ncccc23)n1 (stereo not shown)	binding	1 µM	100%
Nc1ncc2c(n1)-c1c([nH]c3ccc(C#CC4CC4)cc13)CCCC2	binding, competition with immobilised ligand	1 µM	100%
CN(C)c1nccc(-c2cnc3ncccn23)n1	binding	1 µM	99%
O=C(NCC1CCOCC1)c1n[nH]cc1NC(=O)c1c(F)cccc1F	binding, competition with immobilised ligand	1 µM	98%
CC(=O)Nc1c(C(C)=O)c(=O)n(C)c2nc(-c3ccc(Cl)cc3Cl)c(-c3ccc(Cl)cc3)cc12	cell-free assay, competition with immobilised ligand	1 µM	92%
COc1ccnn2ncc(-c3ccnc(N(C)C)n3)c12	binding	1 µM	81%
Cc1c[nH]c2nccc(Oc3c(F)cc(Nc4cc(Cl)nc(N)n4)cc3F)c12	cell-free assay, competition with immobilised ligand	0.1 µM	85%
C[C@@H](c1ccc(-n2cnc3c(N)ncnc32)cc1)N1CCc2nn(C)c(Cc3ccccc3)c2C1=O	binding, competition with immobilised ligand	0.1 µM	67%
CN(C)c1nccc(-c2cnn3ncccc23)n1	binding	1 µM	100%
CNCc1ccccc1-c1csc([C@H](C)Nc2nc(C)nc3cc(OC)c(OC)cc23)c1	cell-free assay, competition with immobilised ligand	1 µM	100%
COc1ncc2cc3ccccc3nc2c1C#N	cell-free assay, competition with immobilised ligand	5 µM	88%
C[C@H]1CCN(c2nccc(-c3cnn4ncccc34)n2)C1	binding	1 µM	100%
C=CC(=O)N1CCC(C(=O)NCC(=O)N2CCN(c3nc(-c4cnc(N)nc4C(F)F)nc(N4CCOCC4)n3)CC2)CC1	binding, competition with immobilised ligand	1 µM	95%
Cc1cnc(Nc2ccc(C(=O)N3CCC(N4CCCC4)CC3)cc2)nc1-c1cc2ccccc2s1	binding, competition with immobilised ligand	1 µM	3.6%
COc1ccc2c(c1)O[C@H](c1ccc(OC)c(OC)c1)C[C@@H]2NC(=O)C1(c2ccc3c(c2)OC(F)(F)O3)CC1	cell-free assay, competition with immobilised ligand	1 µM	94%
CCN1CCN(Cc2ccc(C(=O)Nc3ccc(C)c(Oc4ccc5c(c4)CC(=O)N5)c3)cc2C(F)(F)F)CC1	binding, competition with immobilised ligand	1 µM	81%
CCC(=O)N[C@@H]1CC[C@H](C(=O)N(C)c2ccc(-c3nc4ccccc4o3)cc2)C1	cell-free assay, competition with immobilised ligand	1 µM	82%
N[C@@H]1CCN(c2nccc(-c3cnn4ncccc34)n2)C1	binding	1 µM	77%
